In ChEMBL document CHEMBL1137792, “The immobilization of gossypol derivative on N-polyvinylpyrrolidone increases its water solubility and modifies membrane-active properties” (J Med Chem, 2009):

Experiments:
[1] = Effect on nonenergized Wistar rat liver mitochondrial membrane permeability assessed as increase in permeability to Ba2+ ion at 20 uM; assay type: ADME, mitochondria, Mitochondria
Summary of the method: (§1)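 Passive swelling of nonenergized rat liver mitochondria (1.0 mg/mL protein) in iso-osmotic nitrate media, Tris-HNO3 pH 7.4, rotenone 0.33 μg/mL, 25 °C, stirred: KNO3 120 mM; Mg2+ and Ba2+ 80 mM; Ca2+ 40 mM with 120 mM sucrose. Absorbance decrease at 520 nm followed; swelling rates normalised to the K+ rate set as 1. Five recordings.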

[2] = Decrease in Wistar rat liver mitochondrial membrane fluidity assessed as rotational correlation times of spin probe at 0.15 uM by ESR; assay type: ADME, mitochondria, Mitochondria
Summary of the method: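 ESR of rat liver mitochondria (1 mg/mL protein) in 145 mM KCl, 10 mM Tris-HCl pH 7.4 with nitroxide spin probe added in ethanol to 10^-6 M final; 2 min incubation with compound (range 0.025-0.3 μM) before spectra; rotational correlation time τc derived. Mean ± SEM, n=9, three independent experiments.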

[3] = Toxicity in human erythrocytes assessed as reduction of membrane fluidity by fluorescent anisotropy; assay type: cell-based; conditions: erythrocyte
Summary of the method: (§2)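 Human erythrocyte ghosts (hypotonic Tris-HCl/EDTA lysis) diluted in PBS pH 7.4, 2 min at 37 °C with compound (0.05-0.75 μM final), then DPH 1 μM final, 15 min dark at room temperature; steady-state anisotropy, excitation 348/emission 426 nm; ratio to no-compound control (Ai/A0). Mean ± SEM, n=8.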

[4] = Drug binding to Wistar rat liver mitochondrial membrane assessed as [14C] labeled megosin after 5 mins; assay type: ADME, tissue-based; conditions: in vitro
Summary of the method: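 Mitochondria (10 mg protein/mL) incubated with 14C-labeled compound (10 nmol/mg protein, 9.45 mCi/mmol) plus 50-fold unlabeled (500 nmol/mg) at 22 °C with stirring; vacuum filtration through nitrocellulose, two water rinses, filters dried 24 h and counted by liquid scintillation; bound label expressed as cpm and % of total radioactivity. Mean ± SEM, n=12.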

[5] = Effect on nonenergized Wistar rat liver mitochondrial membrane permeability assessed as increase in permeability to potassium ion at 20 uM; assay type: ADME, mitochondria, Mitochondria; summary of the method: as §1
[6] = Toxicity in Wistar rat erythrocytes assessed as induction of hemolysis at 50 uM; assay type: cell-based, Erythrocyte; conditions: read-out: Activity
Summary of the method: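 Freshly isolated, washed rat erythrocytes as 2% suspension in 140 mM NaCl, 10 mM Tris-citrate, 1 mM EDTA, pH 7.5, incubated 30 min at 37 °C with compound (20-100 μM range); spun at 1000g, supernatant OD540 read against water-lysed cells as 100%. Mean ± SEM, n=9.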

[7] = Effect on nonenergized Wistar rat liver mitochondrial membrane permeability assessed as increase in permeability to Ca2+ ion at 20 uM; assay type: ADME, mitochondria, Mitochondria; summary of the method: as §1
[8] = Effect on nonenergized Wistar rat liver mitochondrial membrane permeability assessed as increase in permeability to Mg2+ ion at 20 uM; assay type: ADME, mitochondria, Mitochondria; summary of the method: as §1
[9] = Toxicity in human erythrocytes assessed as reduction of membrane fluidity at 0.4 uM by fluorescent anisotropy relative to untreated control; assay type: cell-based; conditions: erythrocyte; summary of the method: as §2

Activity [1]: Active | Activity [2]: 32.1 ×10⁻¹⁰ s | Drug uptake [4]: 88.2% | Activity [5]: Active | Activity [7]: Active | Activity [8]: Active
Structure (SMILES): Cc1cc2c(c(O)c1-c1c(C)cc3c(c1O)/C(=C/NCCS(=O)(=O)[O-])C(=O)C(O)=C3C(C)C)/C(=C/NCCS(=O)(=O)[O-])C(=O)C(O)=C2C(C)C.[Na+].[Na+] [MEGOSIN]
Activity [3]: Dose-dependent effect | hemolysis at 50 µM [6]: 68% | fold change (FC) [9]: 1.83
